Source: ChEMBL document CHEMBL4400528, “Discovery and Optimization of Selective and in Vivo Active Inhibitors of the Lysophosphatidylserine Lipase α/β-Hydrolase Domain-Containing 12 (ABHD12)” (J Med Chem, 2019)
Active and inactive are the calls of the source. No cut-off for these calls is given here.

Assays:
[1] = biological target: T1, Lysophosphatidylserine lipase ABHD12 (Mus musculus, UniProt Q99LR1); assay: Inhibition of JJH350 binding to ABHD12 in mouse brain membrane proteome incubated for 20 mins by CuAAC fluorescence dependent gel-based competitive ABPP assay; format: cell membranes
T1 sequence (Q99LR1 whole entry): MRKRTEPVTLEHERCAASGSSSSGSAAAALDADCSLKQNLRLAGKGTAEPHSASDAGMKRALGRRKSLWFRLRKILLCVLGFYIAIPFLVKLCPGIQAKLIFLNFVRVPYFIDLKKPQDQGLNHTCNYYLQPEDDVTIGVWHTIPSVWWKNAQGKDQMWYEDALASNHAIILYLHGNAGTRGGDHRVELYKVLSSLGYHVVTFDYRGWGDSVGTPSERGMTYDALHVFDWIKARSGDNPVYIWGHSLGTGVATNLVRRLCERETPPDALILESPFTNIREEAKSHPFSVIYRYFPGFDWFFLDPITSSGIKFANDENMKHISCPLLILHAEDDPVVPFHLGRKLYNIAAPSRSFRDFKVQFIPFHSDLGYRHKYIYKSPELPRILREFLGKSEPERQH
Outline: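 Brain membrane fraction (1 mg/mL; DPBS homogenate, 16,000 x g pellet) treated with inhibitor for 20 min at room temperature. JJH350 (2 μM) added for 45 min at 37 °C, then CuAAC with rhodamine-PEG3-azide, CuSO4, TBTA and TCEP for 1 h at room temperature. Run on 10% SDS-PAGE and read by in-gel fluorescence. ABHD12 band normalized to control-treated sample (100%); IC50 from log dose-response fit.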

[2] = biological target: T2, Lysophosphatidylserine lipase ABHD12 (Homo sapiens) (UniProt Q8N2K0); assay: Inhibition of ABHD12 in PMA-differentiated human THP1 cells assessed as increase in TNF-alpha production treated simultaneously with IFN-gamma/LPS for 24 hrs and measured 6 to 24 hrs after stimulation
T2 sequence (whole entry): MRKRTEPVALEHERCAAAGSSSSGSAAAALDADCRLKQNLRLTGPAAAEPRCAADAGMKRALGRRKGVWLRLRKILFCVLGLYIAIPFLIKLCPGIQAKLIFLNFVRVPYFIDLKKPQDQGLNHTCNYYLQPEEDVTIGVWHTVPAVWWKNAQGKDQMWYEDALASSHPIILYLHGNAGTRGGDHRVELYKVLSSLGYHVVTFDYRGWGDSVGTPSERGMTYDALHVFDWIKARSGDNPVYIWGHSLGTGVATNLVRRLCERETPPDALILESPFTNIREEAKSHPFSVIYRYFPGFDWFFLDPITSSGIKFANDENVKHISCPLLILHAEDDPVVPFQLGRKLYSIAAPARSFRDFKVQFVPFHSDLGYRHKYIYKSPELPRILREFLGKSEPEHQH
Outline: (§1)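 THP-1 cells grown in RPMI/10% FBS/0.05 mM 2-mercaptoethanol, plated 2.5×10^6 per well. Treated 24 h with 150 ng/mL PMA, washed, rested 24 h. Polarized to M1 with 20 ng/mL IFN-γ plus 10 pg/mL LPS for 24 h. Compound or DMSO (test 0.1–1 μM) present at every step. Media sampled 6 and 24 h after stimulation; cytokines by MSD V-Plex. Mean ± SEM, four biological experiments.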

[3] = biological target: T2, Lysophosphatidylserine lipase ABHD12 (Homo sapiens); assay: Inhibition of ABHD12 in PMA-differentiated human THP1 cells assessed as increase in IL-1beta production treated simultaneously with IFN-gamma/LPS for 24 hrs and measured 6 to 24 hrs after stimulation; outline: as §1
[4] = biological target: T2, Lysophosphatidylserine lipase ABHD12 (Homo sapiens); assay: Inhibition of ABHD12 in PMA-differentiated human THP1 cells assessed as increase in CCL3 production treated simultaneously with IFN-gamma/LPS for 24 hrs and measured 6 to 24 hrs after stimulation; outline: as §1
[5] = biological target: T2, Lysophosphatidylserine lipase ABHD12 (Homo sapiens); assay: Inhibition of ABHD12 in PMA-differentiated human THP1 cells assessed as increase in CCL4 production treated simultaneously with IFN-gamma/LPS for 24 hrs and measured 6 to 24 hrs after stimulation; outline: as §1
[6] = test system: THP-1; assay: Cytotoxicity against human THP1 cells assessed as effect on cell viability at 1 uM after 72 hrs by CellTiter-Glo assay; format: cell-based; conditions: thp-1, 72 h
Outline: (§2)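 Cells seeded at 3,000 per well and left 24 h. Compounds then added at 0.1–10 μM final and incubated 72 h. Viability read by CellTiter-Glo luminescence and normalized to vehicle-treated controls.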

[7] = test system: HT-1080; assay: Cytotoxicity against human HT1080 cells assessed as effect on cell viability at 1 uM after 72 hrs by CellTiter-Glo assay; format: cell-based; conditions: ht-1080, 72 h; outline: as §2
[8] = test system: MDA-MB-231; assay: Cytotoxicity against human MDA-MB-231 cells assessed as effect on cell viability at 1 uM after 72 hrs by CellTiter-Glo assay; format: cell-based; conditions: mda-mb-231, 72 h; outline: as §2
[9] = test system: T98G; assay: Cytotoxicity against human T98G cells assessed as effect on cell viability at 1 uM after 72 hrs by CellTiter-Glo assay; format: cell-based; outline: as §2
[10] = Drug level in mouse brain at 30 mg/kg, po; format: ADME, organism-based; conditions: in vivo, read-out: Drug uptake
[11] = Drug level in mouse brain at 30 mg/kg, ip; format: ADME, organism-based; conditions: in vivo, read-out: Drug uptake
[12] = Toxicity in mouse at 30 mg/kg, po; format: organism-based; conditions: in vivo
[13] = Drug level in mouse peripheral regions at 30 mg/kg, po; format: ADME, organism-based; conditions: in vivo, read-out: Drug uptake
[14] = Drug level in mouse peripheral regions at 30 mg/kg, ip; format: ADME, organism-based; conditions: in vivo, read-out: Drug uptake
[15] = Toxicity in mouse at 30 mg/kg, ip; format: organism-based; conditions: in vivo
[16] = biological target: T3, Lysophosphatidylserine lipase ABHD12 (Mus musculus) (UniProt Q99LR1); assay: Binding affinity to ABHD12 in mouse brain membrane proteome at 0.016 to 10 uM incubated for 45 mins by CuAAC fluorescence dependent gel-based competitive ABPP assay; format: cell membranes
T3 sequence (whole entry): T1 sequence (Q99LR1 whole entry)
Outline: (§3)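 Mouse brain membrane proteome (1 mg/mL) preincubated with inhibitor for 45 min at 37 °C. Labelled with FP-Rh (1 μM) or JJH350 (2 μM) for 45 min at 37 °C. JJH350 samples were clicked to Rh-N3 (25 μM) by CuAAC for 60 min at room temperature. Read by 10% SDS-PAGE and in-gel fluorescence scanning. Band intensity taken relative to control (100%), and IC50 from log(inhibitor) vs normalized response.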

[17] = biological target: T1, Lysophosphatidylserine lipase ABHD12; assay: Inhibition of FP-Rh probe binding to ABHD12 in mouse brain membrane proteome incubated for 45 mins by CuAAC fluorescence dependent gel-based competitive ABPP assay; format: cell membranes; outline: as §3
[18] = biological target: T4, Monoacylglycerol lipase ABHD6 (Mus musculus) (UniProt Q8R2Y0); assay: Binding affinity to ABHD6 in mouse brain membrane proteome at 0.016 to 10 uM incubated for 45 mins by CuAAC fluorescence dependent gel-based competitive ABPP assay; format: cell membranes; outline: as §3
T4 sequence (whole entry): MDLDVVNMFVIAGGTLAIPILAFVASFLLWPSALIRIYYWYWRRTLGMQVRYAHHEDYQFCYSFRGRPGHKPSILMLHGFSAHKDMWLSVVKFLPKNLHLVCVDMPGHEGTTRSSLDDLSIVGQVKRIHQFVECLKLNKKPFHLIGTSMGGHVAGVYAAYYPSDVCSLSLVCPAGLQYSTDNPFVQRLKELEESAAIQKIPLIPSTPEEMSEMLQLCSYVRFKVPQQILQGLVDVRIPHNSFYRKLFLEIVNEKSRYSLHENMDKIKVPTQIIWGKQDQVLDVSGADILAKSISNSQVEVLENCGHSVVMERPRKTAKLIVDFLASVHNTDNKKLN

Compound: FC(F)(F)Oc1ccc(Oc2ccnc(N3CCC(NC(=S)Nc4cccnc4)CC3)c2Cl)c(Cl)c1
- IC50 [1]: 0.011 µM
- inhibition [2]: Dose-dependent effect
- inhibition [3]: Dose-dependent effect
- inhibition [4]: Dose-dependent effect
- inhibition [5]: Dose-dependent effect
- Activity [6]: Non-Toxic
- Activity [7]: Non-Toxic
- Activity [8]: Non-Toxic
- Activity [9]: Non-Toxic
- concentration [10]: 3 to 9 µM
- concentration [11]: 3 to 9 µM
- Activity [12]: Non-Toxic
- concentration [13]: 3 to 9 µM
- concentration [14]: 3 to 9 µM
- Activity [15]: Non-Toxic

Compound: C#CCOc1ccc(N2CCN(C(=O)ON3C(=O)C4CN(C(=O)c5ccc(Oc6ccccc6)cc5)CCN4C3=O)CC2)cc1 (stereo not drawn)
- Activity [16]: Active
- IC50 [17]: 0.4 µM
- Activity [18]: Active
